Activity calls are given as the source filed them. The rule behind the calls is not given here.
Experiments:
[1] = Octanol-buffer partition coefficient, log D at pH 7.4; type: physicochemical; settings: read-out: LogD7.4
[2] = Artificial human sebum-water partition coefficient, log K of the compound; type: physicochemical
Summary of the method: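 About 5 mg artificial human sebum, spiked with drug at 1 mg/250 μL sebum, was equilibrated with 1 mL saturated aqueous solution at 37 C for 15 h. Drug concentration in the aqueous phase was then analysed, and the sebum–water partition coefficient was derived from it.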

Syrian golden hamster [3] = assay: Inhibition of cholesterol ester in Syrian golden hamster ear model for sebum at 1% administered topically BID 5 days a week for 2 weeks measured 18 to 24 hrs after the final dose; type: functional, Mesocricetus auratus
Androgen receptor [4] = molecular target: T1, Androgen receptor (Homo sapiens, UniProt P10275); assay: Antagonist activity at androgen receptor in human MDA-MB-453 cells coexpressing MMTV-ARE reporter gene assessed as inhibition of DHT-induced response; type: functional, cell-based
T1 sequence (P10275 whole entry): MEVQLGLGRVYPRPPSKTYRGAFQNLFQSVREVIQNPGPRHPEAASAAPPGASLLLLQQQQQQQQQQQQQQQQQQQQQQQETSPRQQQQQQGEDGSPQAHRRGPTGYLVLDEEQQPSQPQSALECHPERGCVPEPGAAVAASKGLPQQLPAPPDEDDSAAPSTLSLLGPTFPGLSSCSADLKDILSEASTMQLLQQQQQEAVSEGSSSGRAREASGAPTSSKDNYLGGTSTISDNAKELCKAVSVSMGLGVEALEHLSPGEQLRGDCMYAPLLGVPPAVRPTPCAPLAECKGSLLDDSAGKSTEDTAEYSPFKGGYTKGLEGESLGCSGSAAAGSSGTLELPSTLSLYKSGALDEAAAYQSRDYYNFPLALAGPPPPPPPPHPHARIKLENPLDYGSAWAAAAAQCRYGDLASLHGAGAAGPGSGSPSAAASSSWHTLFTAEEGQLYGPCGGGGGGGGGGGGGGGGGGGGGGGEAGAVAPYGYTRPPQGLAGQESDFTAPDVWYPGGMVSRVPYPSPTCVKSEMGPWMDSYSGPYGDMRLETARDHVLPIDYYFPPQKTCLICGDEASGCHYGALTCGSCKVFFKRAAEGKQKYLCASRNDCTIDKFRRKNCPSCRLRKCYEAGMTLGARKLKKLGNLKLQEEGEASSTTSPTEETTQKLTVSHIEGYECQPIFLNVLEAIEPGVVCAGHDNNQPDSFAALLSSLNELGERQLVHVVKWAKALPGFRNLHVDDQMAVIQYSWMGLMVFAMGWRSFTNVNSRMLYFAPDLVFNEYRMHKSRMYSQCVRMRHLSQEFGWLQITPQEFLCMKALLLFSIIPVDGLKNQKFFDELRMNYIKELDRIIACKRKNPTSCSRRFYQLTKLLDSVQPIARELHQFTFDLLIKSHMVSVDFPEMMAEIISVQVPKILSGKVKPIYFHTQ

Syrian golden hamster [5] = assay: Inhibition of wax ester in Syrian golden hamster ear model for sebum at 1% administered topically BID 5 days a week for 2 weeks measured 18 to 24 hrs after the final dose; type: functional, Mesocricetus auratus
Androgen receptor [6] = molecular target: T1, Androgen receptor; assay: Displacement of [3H]DHT from human AR expressed in baculovirus Sf9 cells system by scintillation counting
Progesterone receptor = molecular target: T2, Progesterone receptor (Homo sapiens, UniProt P06401); assay: Binding affinity to progesterone receptor by PRB assay
T2 sequence (P06401 whole entry): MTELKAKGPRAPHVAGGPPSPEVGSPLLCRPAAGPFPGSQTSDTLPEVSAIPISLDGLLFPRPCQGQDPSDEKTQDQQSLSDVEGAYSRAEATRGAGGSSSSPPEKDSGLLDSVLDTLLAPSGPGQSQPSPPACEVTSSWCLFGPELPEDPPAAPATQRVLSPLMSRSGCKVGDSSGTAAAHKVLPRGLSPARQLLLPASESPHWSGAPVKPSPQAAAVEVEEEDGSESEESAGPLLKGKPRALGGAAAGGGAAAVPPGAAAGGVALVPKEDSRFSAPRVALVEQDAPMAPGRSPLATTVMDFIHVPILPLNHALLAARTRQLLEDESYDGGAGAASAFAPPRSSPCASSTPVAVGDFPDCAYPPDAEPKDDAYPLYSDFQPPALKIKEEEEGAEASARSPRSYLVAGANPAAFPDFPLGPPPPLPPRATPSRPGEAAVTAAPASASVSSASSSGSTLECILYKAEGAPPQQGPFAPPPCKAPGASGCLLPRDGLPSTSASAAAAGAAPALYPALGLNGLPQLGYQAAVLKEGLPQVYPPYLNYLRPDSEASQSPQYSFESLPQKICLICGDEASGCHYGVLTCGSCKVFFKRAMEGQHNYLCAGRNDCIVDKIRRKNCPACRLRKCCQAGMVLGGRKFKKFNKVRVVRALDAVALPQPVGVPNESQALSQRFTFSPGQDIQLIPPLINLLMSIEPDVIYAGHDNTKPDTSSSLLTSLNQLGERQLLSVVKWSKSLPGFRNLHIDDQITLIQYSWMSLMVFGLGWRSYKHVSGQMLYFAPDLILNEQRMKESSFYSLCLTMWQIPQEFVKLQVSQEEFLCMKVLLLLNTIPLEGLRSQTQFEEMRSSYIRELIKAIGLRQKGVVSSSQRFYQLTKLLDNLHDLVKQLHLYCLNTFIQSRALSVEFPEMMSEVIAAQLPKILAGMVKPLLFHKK

Syrian golden hamster [7] = assay: Inhibition of cholesterol ester in Syrian golden hamster ear model for sebum at 1.5% administered topically BID 5 days a week for 2 weeks measured 18 to 24 hrs after the final dose; type: functional, Mesocricetus auratus
Syrian golden hamster [8] = assay: Inhibition of wax ester in Syrian golden hamster ear model for sebum at 1.5% administered topically BID 5 days a week for 2 weeks measured 18 to 24 hrs after the final dose; type: functional, Mesocricetus auratus
[9] = Clearance in rat at 1 mg/kg, iv; type: ADME, organism-based; set-up: dose 1 mg/kg, route intravenous; settings: in vivo
[10] = Clearance in human; type: ADME, organism-based; settings: in vivo
Sus scrofa [11] = assay: Toxicity in minipig assessed as dermal toleration at 25% administered topically BID for 7 days; type: organism-based; settings: pig, in vivo, topical_or_ocular, 168 h
Rattus norvegicus [12] = assay: Liver blood flow in rat at 1 mg/kg, iv; type: ADME, organism-based; set-up: dose 1 mg/kg, route intravenous; settings: in vivo
Syrian golden hamster [13] = assay: Inhibition of wax ester in Syrian golden hamster ear model for sebum administered topically BID 5 days a week for 2 weeks measured 18 to 24 hrs after the final dose; type: functional, Mesocricetus auratus
Summary of the method: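 Golden Syrian hamster ear model with twice-daily topical dosing for 2 weeks in the vehicle chosen for phase 1 studies. Wax ester production was measured across a range of doses, and ED50 was expressed as % dose. Data are mean ± SEM, N = 5.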

Mus musculus [14] = assay: Toxicity in BALB/c mouse assessed as skin sensitization at 25% administered for 4 days; type: organism-based; settings: in vivo, 96 h
[15] = Hamster sebum-water partition coefficient, log K of the compound; type: ADME
Syrian golden hamster [16] = assay: Reduction in wax ester-associated sebaceous gland size decrease in Syrian golden hamster ear model for sebum administered topically BID 5 days a week for 2 weeks measured 18 to 24 hrs after the final dose; type: functional, organism-based; settings: Mesocricetus auratus
Summary of the method: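 Hamsters were dosed on the ear twice daily for 2 weeks. Sebaceous gland size was quantified by fatty acid synthase immunohistochemical staining and correlated with wax ester reduction by correlation coefficient.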

Mus musculus [17] = assay: Toxicity in BALB/c mouse assessed as lymph node contact hypersensitivity at 25% administered for 4 days; type: organism-based; settings: in vivo, 96 h
Syrian golden hamster [18] = assay: Toxicity in Syrian golden hamster ear model for sebum assessed as cytotoxicity-mediated sebaceous gland size administered topically BID 5 days a week for 2 weeks measured 18 to 24 hrs after the final dose; type: organism-based, Mesocricetus auratus; settings: in vivo, topical_or_ocular
Summary of the method: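 After 2 weeks of twice-daily topical application to hamster ears, sebocytes were examined histopathologically for cytotoxic changes alongside the reduction in sebaceous gland size.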

Sus scrofa [19] = assay: Toxicity in minipig assessed as systemic antiandrogenic effect at 25% administered topically BID for 7 days; type: organism-based; settings: pig, in vivo, topical_or_ocular, 168 h
[20] = Drug level in Syrian golden hamster sebaceous gland at 0.2% administered topically after 8 hrs; type: ADME, tissue-based, Mesocricetus auratus; settings: topical or ocular, read-out: Drug uptake
[21] = Intrinsic clearance in human liver microsomes after 1 hr by LC/MS/MS method; type: ADME, Microsome
Glucocorticoid receptor = molecular target: T3, Glucocorticoid receptor (Homo sapiens, UniProt P04150); assay: Binding affinity to glucocorticoid receptor
T3 sequence (P04150 whole entry): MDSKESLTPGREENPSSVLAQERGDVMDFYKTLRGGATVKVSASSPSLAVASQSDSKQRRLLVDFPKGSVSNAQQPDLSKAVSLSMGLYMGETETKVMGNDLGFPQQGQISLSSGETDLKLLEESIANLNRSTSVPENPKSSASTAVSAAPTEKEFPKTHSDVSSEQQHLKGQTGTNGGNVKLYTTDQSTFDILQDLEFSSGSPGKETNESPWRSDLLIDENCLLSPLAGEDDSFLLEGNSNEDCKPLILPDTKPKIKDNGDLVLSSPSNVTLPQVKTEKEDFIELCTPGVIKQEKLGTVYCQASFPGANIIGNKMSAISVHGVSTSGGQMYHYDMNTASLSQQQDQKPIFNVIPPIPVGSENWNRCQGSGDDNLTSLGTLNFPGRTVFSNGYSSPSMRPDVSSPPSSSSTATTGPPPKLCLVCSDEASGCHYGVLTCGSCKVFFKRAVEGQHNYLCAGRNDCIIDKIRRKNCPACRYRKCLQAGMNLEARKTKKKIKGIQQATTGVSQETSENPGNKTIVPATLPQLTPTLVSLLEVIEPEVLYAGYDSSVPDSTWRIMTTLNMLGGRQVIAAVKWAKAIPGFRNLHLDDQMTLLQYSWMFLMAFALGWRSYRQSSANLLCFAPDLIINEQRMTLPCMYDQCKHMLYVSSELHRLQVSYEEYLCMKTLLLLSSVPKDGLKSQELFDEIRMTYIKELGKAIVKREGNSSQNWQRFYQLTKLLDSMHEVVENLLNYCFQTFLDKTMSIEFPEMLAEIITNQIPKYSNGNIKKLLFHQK

Estrogen receptor = molecular target: T4, Estrogen receptor (Homo sapiens, UniProt P03372); assay: Binding affinity to estrogen receptor
T4 sequence (P03372 whole entry): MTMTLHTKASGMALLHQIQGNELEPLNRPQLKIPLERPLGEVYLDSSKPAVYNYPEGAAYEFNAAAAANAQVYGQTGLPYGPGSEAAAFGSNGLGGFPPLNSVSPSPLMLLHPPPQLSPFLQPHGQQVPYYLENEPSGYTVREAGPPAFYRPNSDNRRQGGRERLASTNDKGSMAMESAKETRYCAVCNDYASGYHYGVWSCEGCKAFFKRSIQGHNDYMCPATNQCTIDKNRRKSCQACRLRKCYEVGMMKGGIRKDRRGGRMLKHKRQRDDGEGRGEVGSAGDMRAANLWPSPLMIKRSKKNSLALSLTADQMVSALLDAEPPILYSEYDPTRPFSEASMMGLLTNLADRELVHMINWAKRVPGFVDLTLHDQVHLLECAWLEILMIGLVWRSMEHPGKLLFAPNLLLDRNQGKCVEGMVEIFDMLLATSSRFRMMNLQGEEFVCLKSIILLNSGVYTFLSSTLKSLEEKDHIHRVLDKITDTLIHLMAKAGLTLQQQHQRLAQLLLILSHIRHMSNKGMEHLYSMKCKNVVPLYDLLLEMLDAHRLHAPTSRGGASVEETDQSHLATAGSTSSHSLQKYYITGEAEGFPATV

[22] = Binding affinity to thyroid hormone receptor
[23] = Elimination half life in Syrian golden hamster sebaceous gland at 0.2% administered topically after 8 hrs; type: ADME, tissue-based, Mesocricetus auratus; settings: topical or ocular, read-out: beta t1/2 (converted)
Rattus norvegicus [24] = assay: Toxicity in Sprague-Dawley rat assessed as systemic antiandrogenic effect at 0.5 to 300 mg/kg, po administered once-daily for 7 days; type: organism-based; set-up: dose 0.5-300 mg/kg, route oral; settings: in vivo, 168 h

Structure (SMILES)	logD [1]	log K [2]	inhibition (INH) (Syrian golden hamster [3])	IC50 (Androgen receptor [4])	inhibition (INH) (Syrian golden hamster [5])	IC50 (Androgen receptor [6])	IC50 (Progesterone receptor)	other results
N#Cc1ccc(O[C@@H]2CCCC[C@H]2C#N)cc1C(F)(F)F	3.4	3.03	–	–	–	–	–	–
C[C@H](O)CC[C@H](C)Oc1ccc(C#N)c(C(F)(F)F)c1	3.73	2.06	–	–	–	–	–	–
N#Cc1ccc(Oc2ccc(F)cc2F)cc1C(F)(F)F	–	4.06	24%	0.06 µM	31%	0.488 µM	> 10 µM	–
N#Cc1ccc(Sc2ccccc2F)cc1C(F)(F)F	–	4.48	50%	–	64%	–	6.95 µM	–
CSc1ccc(CN2CC(C)(C)[C@@H](Oc3ccc(C#N)c(C(F)(F)F)c3)C2=O)cc1	–	4.6	–	0.028 µM	–	0.316 µM	> 10 µM	inhibition (INH) (Syrian golden hamster [7]): 75%; inhibition (INH) (Syrian golden hamster [8]): 89%
CC1(C)CN(Cc2ccccc2)C(=O)[C@@H]1Oc1ccc(C#N)c(C(F)(F)F)c1	4.88	3.92	61%	0.038 µM	78%	0.1 µM	4.4 µM	clearance [9]: 3.42 L/h/kg; clearance [10]: 0.96 L/h/kg; Activity (Sus scrofa [11]): Non-toxic; LBF (Rattus norvegicus [12]): 80%; ED50 (Syrian golden hamster [13]): 0.02 mg/cm2; Activity (Mus musculus [14]): Non-toxic; log K [15]: 3.85; Activity (Syrian golden hamster [16]): Active; Activity (Mus musculus [17]): Non-toxic; Activity (Syrian golden hamster [18]): Non-toxic; Activity (Sus scrofa [19]): Non-toxic; concentration at 8 h [20]: 156 µM; CLint scaled [21]: 7.26 L/h/kg; IC50 (Glucocorticoid receptor): > 10 µM; IC50 (Estrogen receptor): > 10 µM; IC50 [22]: > 10 µM; half-life [23]: 7 h; Activity (Rattus norvegicus [24]): Non-toxic
CCCN1CC(C)(C)[C@@H](Oc2ccc(C#N)c(C(F)(F)F)c2)C1=O	3.33	2.74	–	–	–	–	–	–
CC1(C)CN(Cc2ccccc2F)C(=O)[C@@H]1Oc1ccc(C#N)c(C(F)(F)F)c1	–	3.95	42%	0.044 µM	72%	0.174 µM	4.82 µM	–

— ChEMBL document CHEMBL1155517, “Rational design of a topical androgen receptor antagonist for the suppression of sebum production with properties suitable for follicular delivery” (J Med Chem, 2010)
